The text below walks through data of ChEMBL document CHEMBL2069201, “N-Benzoyl anthranilic acid derivatives as selective inhibitors of aldo-keto reductase AKR1C3” (Bioorg Med Chem Lett, 2012).

The target of experiment [1] is T1, Aldo-keto reductase family 1 member C3 (Homo sapiens) (UniProt P42330).
T1 sequence (whole entry): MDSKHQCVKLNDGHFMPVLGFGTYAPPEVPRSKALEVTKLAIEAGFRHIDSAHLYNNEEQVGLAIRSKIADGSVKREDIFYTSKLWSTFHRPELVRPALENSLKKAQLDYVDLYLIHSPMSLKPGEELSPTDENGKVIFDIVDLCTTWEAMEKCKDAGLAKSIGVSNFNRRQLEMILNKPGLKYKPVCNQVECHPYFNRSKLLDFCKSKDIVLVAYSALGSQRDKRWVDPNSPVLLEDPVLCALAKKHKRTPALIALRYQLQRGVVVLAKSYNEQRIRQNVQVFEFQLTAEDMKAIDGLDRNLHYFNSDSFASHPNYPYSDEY
In words: Inhibition of recombinant AKR1C3 using 1-acenaphthenol as substrate at 10 uM by spectrophotometry. The method, boiled down: (§1)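 Oxidation of 1-acenaphthenol was run with 2.3 mM NAD+ in 100 mM phosphate pH 9.0 containing 0.005% Triton X-114 and 5% DMSO. Substrate/enzyme were 30 µM/0.1 µM for AKR1C1, 60 µM/0.3 µM for AKR1C2 and 100 µM/1.5 µM for AKR1C3. NADH rise was read at 340 nm from initial velocities. […] Mean of two experiments.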

The target in experiment [2] is T2, Aldo-keto reductase family 1 member C2 (Homo sapiens) (UniProt P52895).
T2 sequence (whole entry): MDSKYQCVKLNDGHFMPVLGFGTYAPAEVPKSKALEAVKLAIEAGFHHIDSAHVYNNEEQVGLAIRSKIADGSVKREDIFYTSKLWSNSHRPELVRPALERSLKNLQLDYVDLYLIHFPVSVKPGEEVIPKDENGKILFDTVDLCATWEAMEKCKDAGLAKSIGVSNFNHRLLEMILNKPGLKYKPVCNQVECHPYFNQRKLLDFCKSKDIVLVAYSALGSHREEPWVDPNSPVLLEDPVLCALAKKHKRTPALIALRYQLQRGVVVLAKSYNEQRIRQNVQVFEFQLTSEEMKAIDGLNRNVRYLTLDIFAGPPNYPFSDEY
The experiment in a line: Inhibition of recombinant AKR1C2 using 1-acenaphthenol as substrate at 10 uM by spectrophotometry. The method, boiled down: as §1

The target in experiment [3] is T3, Aldo-keto reductase family 1 member C1 (Homo sapiens) (UniProt Q04828).
T3 sequence (whole entry): T2 sequence (whole entry) with V38T, H47R, V54L, S87C, M151V, H170R, L172Q
The experiment in a line: Inhibition of recombinant AKR1C1 using 1-acenaphthenol as substrate at 10 uM by spectrophotometry. The gist of the method: as §1

Experiment [4] has as its target T4, Aldo-keto reductase family 1 member C3 (Homo sapiens, UniProt P42330).
T4 sequence (P42330 whole entry): T1 sequence (whole entry)
The experiment in a line: Inhibition of recombinant AKR1C3 using 1-acenaphthenol as substrate by spectrophotometry. The gist of the method: as §1

For experiment [5], the species on record is Homo sapiens. In words: Selectivity ratio of IC50 for AKR1C2 to AKR1C3. The gist of the method:
(§2)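 Fold selectivity for AKR1C3 was calculated from IC50 values of the secondary assay. That assay followed fluorimetric NADP+-dependent S-tetralol oxidation at pH 7.0, with substrate at each isoform's Km.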

The target in experiment [6] is T5, Aldo-keto reductase family 1 member C1 (Homo sapiens, UniProt Q04828).
T5 sequence (Q04828 whole entry): T2 sequence (whole entry) with V38T, H47R, V54L, S87C, M151V, H170R, L172Q
The experiment in a line: Inhibition of recombinant AKR1C1 using S-tetralol as substrate by fluorimetry. The method, boiled down: (§3)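 Continuous NADP+-dependent oxidation of S-tetralol, read as NADPH fluorescence at 340/460 nm. Buffer was 100 mM phosphate pH 7.0 with 200 µM NADP+ and 4% DMSO. […] Enzyme was 111, 86, 95 and 184 nM respectively. Initial velocities were fitted to give IC50. Mean of two independent experiments.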

Experiment [7] addresses T6, Aldo-keto reductase family 1 member C2 (Homo sapiens, UniProt P52895).
T6 sequence (P52895 whole entry): T2 sequence (whole entry)
The experiment in a line: Inhibition of recombinant AKR1C2 using S-tetralol as substrate by fluorimetry. The gist of the method: as §3

Experiment [8] is filed under the species Homo sapiens. In words: Selectivity ratio of IC50 for AKR1C4 to AKR1C3. The gist of the method: as §2
The target of experiment [9] is T4, Aldo-keto reductase family 1 member C3. In words: Inhibition of recombinant AKR1C3 using S-tetralol as substrate by fluorimetry. The method, boiled down:
as §3

The species entered for experiment [10] is Homo sapiens. In words: Selectivity ratio of IC50 for AKR1C1 to AKR1C3. The gist of the method:
as §2

In experiment [11] the target is T7, Aldo-keto reductase family 1 member C4 (Homo sapiens, UniProt P17516).
T7 sequence (P17516 whole entry): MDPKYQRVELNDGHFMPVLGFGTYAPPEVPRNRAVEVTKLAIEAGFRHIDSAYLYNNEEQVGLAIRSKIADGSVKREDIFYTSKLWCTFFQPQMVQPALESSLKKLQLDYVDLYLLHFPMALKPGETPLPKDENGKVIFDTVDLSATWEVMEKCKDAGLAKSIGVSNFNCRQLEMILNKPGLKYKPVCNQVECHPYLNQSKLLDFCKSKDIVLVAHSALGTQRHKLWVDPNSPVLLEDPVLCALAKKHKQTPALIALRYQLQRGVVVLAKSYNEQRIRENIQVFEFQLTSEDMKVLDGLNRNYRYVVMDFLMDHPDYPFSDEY
In words: Inhibition of recombinant AKR1C4 using S-tetralol as substrate by fluorimetry. The gist of the method:
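Continuous NADP+-dependent oxidation of S-tetralol, read as NADPH fluorescence at 340/460 nm. Buffer was 100 mM phosphate pH 7.0 with 200 µM NADP+ and 4% DMSO. Initial velocities were fitted to give IC50. Mean of two independent experiments.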

Experiment [12] concerns the target T6, Aldo-keto reductase family 1 member C2. The experiment in a line: Inhibition of recombinant AKR1C2 using 1-acenaphthenol as substrate by spectrophotometry. The gist of the method: as §1
Experiment [13] addresses T5, Aldo-keto reductase family 1 member C1. In words: Inhibition of recombinant AKR1C1 using 1-acenaphthenol as substrate by spectrophotometry. The gist of the method: as §1

Substitutions are numbered along the chain they refer to. Active and inactive are the calls of the source. No cut-off for these calls is given here. Where only a bound is given, the exact number is not on record here.

As usually defined, the inhibition is the share of the control response that was lost under treatment. For `Nc1cccc(C(=O)Nc2ccccc2C(=O)O)c1`, the inhibition entry in experiment [1] and in [2] was “inactive” each time. In addition, the inhibition in [3] was 8%.
What is called IC50 is the midpoint of a concentration-inhibition curve. With `O=C(Nc1ccccc1C(=O)O)c1cccc(O)c1`, the IC50 in experiment [4] was 12.7 µM; in experiment [6], more than 100 µM; in experiment [7], 48.1 µM; in experiment [9], 5.19 µM. Further, the Ratio IC50 in experiment [5] was 9; in [8], more than 19; in experiment [10], more than 19. In addition, the inhibition in experiment [1] turned out to be 42.1%. Besides, the inhibition entry in [2] and in experiment [3] was “inactive” throughout.
On to `O=C(Nc1ccc(Br)cc1C(=O)O)c1cccc(O)c1`, for which the half-maximal inhibitory concentration (IC50) was found to be 1.9 µM in experiment [4]; 30.3 µM in [11]; 100 µM in experiment [6]; 63 µM in experiment [7]; 0.35 µM in [9]. Further, the Ratio IC50 in experiment [5] worked out at 180; in experiment [8], 86; in experiment [10], 286. The inhibition in experiment [1] worked out at 89.6%; in [2], 16.7%; in [3] it was 21.6%.
In the case of `CCOc1cccc(C(=O)Nc2ccc(Br)cc2C(=O)O)c1`, the results for the inhibition in experiment [1], in experiment [2] and in [3] were 19.1%, 36.8% and 31.9%, respectively. Besides, the results for the half-inhibitory concentration (IC50) in experiment [12] and in [13] were 17.1 µM and 20.6 µM, respectively.
In the case of `COc1cc(NC(=O)c2cccc([N+](=O)[O-])c2)c(C(=O)O)cc1OC`, the results for the inhibition in experiment [1] and in [3] were 3.5% and 22.2%, respectively. Besides, the inhibition result in [2] was “inactive”.
For `O=C(Nc1ccc(O)cc1C(=O)O)c1cccc([N+](=O)[O-])c1`, the inhibition in experiment [1] is 1.9%; in [2] it was 31.6%. The inhibition result in experiment [3] was “inactive”.
For `CCCCOc1cc(C(=O)Nc2ccccc2C(=O)O)ccc1[N+](=O)[O-]`, the 50% inhibitory concentration (IC50) in experiment [4] is 7.5 µM; in [12], 6.5 µM; in experiment [13], 3.2 µM. For the same molecule, the inhibition worked out at 47.2% in [1], 58.3% in [2] and 70.8% in experiment [3].
Take `O=C(Nc1ccc(Br)cc1C(=O)O)c1ccc(F)c([N+](=O)[O-])c1`: the results for the inhibition in [1], in experiment [2] and in [3] were 5.6%, 33.6% and 53.2%, respectively. For the same molecule, the concentration for half-maximal inhibition (IC50) is 15.6 µM in experiment [12] and 8.4 µM in experiment [13].
As to `Nc1cccc(C(=O)Nc2ccc(O)cc2C(=O)O)c1`, the values for the inhibition in experiment [1], in experiment [2] and in experiment [3] were 5.6%, 28.7% and 9.7%, respectively.
On to `O=C(Nc1ccc(Cl)cc1C(=O)O)c1cccc([N+](=O)[O-])c1`, for which the results for the inhibition in experiment [1] and in [2] were 3.4% and 23.4%, respectively. Further, in experiment [3], the inhibition result is “inactive”.
In the case of `COc1cc(NC(=O)c2cccc(O)c2)c(C(=O)O)cc1OC`, the IC50 in experiment [4] stood at 5.2 µM; in [11], 50.9 µM; in [6], 86.3 µM; in experiment [7] it was 30 µM; in experiment [9], 2.9 µM. Moreover, the Ratio IC50 in [5] was 10; in experiment [8], 18; in experiment [10] it was 30. Further, the values for the inhibition in experiment [1], in experiment [2] and in [3] were 70.2%, 29.4% and 11.8%, respectively.
Consider `COc1cc(NC(=O)c2cccc(N)c2)c(C(=O)O)cc1OC`, for which the inhibition came out at 5.6% in experiment [1], 20.2% in [2] and 18% in experiment [3].
On to `Cc1cc(Cl)cc(C(=O)O)c1NC(=O)c1cccc([N+](=O)[O-])c1`, for which the inhibition entry in experiment [1] and in [3] was “inactive” each time. For the same molecule, the inhibition in [2] worked out at 22.5%.
As for `O=C(Nc1ccc([N+](=O)[O-])cc1C(=O)O)c1cccc(O)c1`, the concentration for half-maximal inhibition (IC50) in experiment [4] was determined as 2.6 µM; in experiment [6], 35.2 µM; in experiment [7] it was 41.6 µM; in experiment [9], 0.84 µM. The inhibition in [1] was found to be 87.9%; in experiment [2], 10.4%; in experiment [3], 11.8%.
As for `CCCCOc1cccc(C(=O)Nc2ccc(Br)cc2C(=O)O)c1`, the results for the inhibition in [1], in experiment [2] and in [3] were 30.4%, 70.5% and 65.9%, respectively. Further, the IC50 in experiment [12] and in experiment [13] was 4.9 µM throughout.
In the case of `O=C(Nc1ccc(Cl)cc1C(=O)O)c1cccc(O)c1`, the 50% inhibitory concentration (IC50) in experiment [4] came out at 2.2 µM; in experiment [11] it was 20.1 µM; in experiment [6] it was 50.8 µM; in [7] it was 50.2 µM; in experiment [9] it was 0.31 µM. In addition, the Ratio IC50 in experiment [5] amounted to 162; in experiment [8] it was 65; in [10], 164. Further, the inhibition came out at 77.8% in experiment [1], 6.7% in experiment [2] and 17.4% in experiment [3].
